# In ChEMBL document CHEMBL1157665, “Novel 4-thiazolidinone derivatives as potential antifungal and antibacterial drugs” (2010):
# Columns and labels:
# Aspergillus flavus [1] = test: Antifungal activity against Aspergillus flavus ATCC 9643 after 72 hrs by serial sub-cultivation method; type: functional; conditions: ATCC 9643, 72 h
# Summary of the method: (§1)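 MFC was found by serial sub-cultivation of 2 µl into plates holding 100 µl broth per well, then incubation 72 h at 28 °C. MFC is the lowest concentration with no visible growth, taken as 99.5% killing of the original inoculum. Spore inocula came from malt agar cultures washed with 0.85% saline and 0.1% Tween 80.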
# Proteus mirabilis [2] = test: Antibacterial activity against Proteus mirabilis after 24 hrs; type: functional
# Summary of the method: (§2)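 Broth microdilution MIC in 96-well plates. Compounds in LB broth with bacterial inoculum of 1.0 × 10^4 cfu per well, from suspensions adjusted with sterile saline to 1.0 × 10⁵ CFU/ml. Incubated 24 h at […] as printed. MIC taken as the lowest concentration with no visible growth under the binocular microscope. OD at 655 nm also read against blank. Streptomycin and ampicillin as positive controls. Duplicate, repeated three times.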
# Micrococcus flavus [3] = test: Antibacterial activity against Micrococcus flavus ATCC 10240 after 24 hrs; type: functional; conditions: ATCC 10240, 24 h; summary of the method: as §2
# Salmonella typhimurium [4] = test: Antibacterial activity against Salmonella Typhimurium ATCC 13311 after 72 hrs by serial sub-cultivation method; type: functional, Salmonella enterica subsp. enterica serovar Typhimurium; conditions: Salmonella enterica, ATCC 13311, 72 h
# Summary of the method: (§3)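 MBC was found by serial sub-cultivation of 2 µl from the MIC wells into plates holding 100 µl broth per well, then incubation for 72 h. MBC is the lowest concentration with no visible growth, i.e. 99.5% killing of the original inoculum. Bacterial inoculum was 1.0 × 10^4 cfu per well in LB broth. Duplicate, repeated three times.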
# Aspergillus flavus [5] = test: Antifungal activity against Aspergillus flavus ATCC 9643 after 72 hrs by serial dilution method; type: functional; conditions: ATCC 9643, 72 h
# Summary of the method: (§4)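 Fungi were kept on malt agar at 4 °C and sub-cultured monthly. Spores were washed off the agar with sterile 0.85% saline containing 0.1% Tween 80 (v/v). Modified microdilution in 96-well plates. MIC is the lowest concentration with no visible growth under the binocular microscope. Inoculum checked on malt agar for contamination and validity.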
# Listeria monocytogenes [6] = test: Antibacterial activity against Listeria monocytogenes NCTC 7973 after 72 hrs by serial sub-cultivation method; type: functional; conditions: NCTC 7973, 72 h; summary of the method: as §3
# Aspergillus fumigatus [7] = test: Antifungal activity against Aspergillus fumigatus plant isolate after 72 hrs by serial sub-cultivation method
# Proteus mirabilis [8] = test: Antibacterial activity against Proteus mirabilis after 72 hrs by serial sub-cultivation method; type: functional; summary of the method: as §3
# Pseudomonas aeruginosa [9] = test: Antibacterial activity against Pseudomonas aeruginosa ATCC 27853 after 72 hrs by serial sub-cultivation method; type: functional; conditions: ATCC 27853, 72 h; summary of the method: as §3
# Fulvia fulva [10] = test: Antifungal activity against Fulvia fulva TK 5318 after 72 hrs by serial dilution method; type: functional; conditions: TK 5318, 72 h; summary of the method: as §4
# Talaromyces funiculosus [11] = test: Antifungal activity against Penicillium funiculosum ATCC 36839 after 72 hrs by serial dilution method; type: functional; conditions: ATCC 36839, 72 h; summary of the method: as §4
# Trichoderma viride [12] = test: Antifungal activity against Trichoderma viride IAM 5061 after 72 hrs by serial dilution method; type: functional; conditions: IAM 5061, 72 h; summary of the method: as §4
# Aspergillus niger [13] = test: Antifungal activity against Aspergillus niger ATCC 6275 after 72 hrs by serial dilution method; type: functional; conditions: ATCC 6275, 72 h; summary of the method: as §4
# Micrococcus flavus [14] = test: Antibacterial activity against Micrococcus flavus ATCC 10240 after 72 hrs by serial sub-cultivation method; type: functional; conditions: ATCC 10240, 72 h; summary of the method: as §3
# Trichoderma viride [15] = test: Antifungal activity against Trichoderma viride IAM 5061 after 72 hrs by serial sub-cultivation method; type: functional; conditions: IAM 5061, 72 h; summary of the method: as §1
# Bacillus cereus [16] = test: Antibacterial activity against Bacillus cereus clinical isolate after 72 hrs by serial sub-cultivation method; type: functional; summary of the method: as §3
# Staphylococcus aureus [17] = test: Antibacterial activity against Staphylococcus aureus ATCC 6538 after 24 hrs; type: functional; conditions: ATCC 6538, 24 h; summary of the method: as §2
# Escherichia coli [18] = test: Antibacterial activity against Escherichia coli ATCC 35210 after 24 hrs; type: functional; conditions: ATCC 35210, 24 h; summary of the method: as §2
# Aspergillus fumigatus [19] = test: Antifungal activity against Aspergillus fumigatus plant isolate after 72 hrs by serial dilution method
# Salmonella typhimurium [20] = test: Antibacterial activity against Salmonella Typhimurium ATCC 13311 after 24 hrs; type: functional, Salmonella enterica subsp. enterica serovar Typhimurium; conditions: Salmonella enterica, ATCC 13311, 24 h; summary of the method: as §2
# Fulvia fulva [21] = test: Antifungal activity against Fulvia fulva TK 5318 after 72 hrs by serial sub-cultivation method; type: functional; conditions: TK 5318, 72 h; summary of the method: as §1
# Aspergillus versicolor [22] = test: Antifungal activity against Aspergillus versicolor ATCC 11730 after 72 hrs by serial sub-cultivation method; type: functional; conditions: ATCC 11730, 72 h; summary of the method: as §1
# Escherichia coli [23] = test: Antibacterial activity against Escherichia coli ATCC 35210 after 72 hrs by serial sub-cultivation method; type: functional; conditions: ATCC 35210, 72 h; summary of the method: as §3
# Staphylococcus aureus [24] = test: Antibacterial activity against Staphylococcus aureus ATCC 6538 after 72 hrs by serial sub-cultivation method; type: functional; conditions: ATCC 6538, 72 h; summary of the method: as §3
# Aspergillus niger [25] = test: Antifungal activity against Aspergillus niger ATCC 6275 after 72 hrs by serial sub-cultivation method; type: functional; conditions: ATCC 6275, 72 h; summary of the method: as §1
# Listeria monocytogenes [26] = test: Antibacterial activity against Listeria monocytogenes NCTC 7973 after 24 hrs; type: functional; conditions: NCTC 7973, 24 h; summary of the method: as §2
# Pseudomonas aeruginosa [27] = test: Antibacterial activity against Pseudomonas aeruginosa ATCC 27853 after 24 hrs; type: functional; conditions: ATCC 27853, 24 h; summary of the method: as §2
# Talaromyces funiculosus [28] = test: Antifungal activity against Penicillium funiculosum ATCC 36839 after 72 hrs by serial sub-cultivation method; type: functional; conditions: ATCC 36839, 72 h; summary of the method: as §1
# Penicillium ochrochloron [29] = test: Antifungal activity against Penicillium ochrochloron ATCC 9112 after 72 hrs by serial dilution method; type: functional; conditions: ATCC 9112, 72 h; summary of the method: as §4
# Penicillium ochrochloron [30] = test: Antifungal activity against Penicillium ochrochloron ATCC 9112 after 72 hrs by serial sub-cultivation method; type: functional; conditions: ATCC 9112, 72 h; summary of the method: as §1
# Bacillus cereus [31] = test: Antibacterial activity against Bacillus cereus clinical isolate after 24 hrs; type: functional; summary of the method: as §2
# Aspergillus versicolor [32] = test: Antifungal activity against Aspergillus versicolor ATCC 11730 after 72 hrs by serial dilution method; type: functional; conditions: ATCC 11730, 72 h; summary of the method: as §4
Structure (SMILES),MFC (Aspergillus flavus [1]) [µM],MIC (Proteus mirabilis [2]) [µM],MIC (Micrococcus flavus [3]) [µM],MBC (Salmonella typhimurium [4]) [µM],MIC (Aspergillus flavus [5]) [µM],MBC (Listeria monocytogenes [6]) [µM],MFC (Aspergillus fumigatus [7]) [µM],MBC (Proteus mirabilis [8]) [µM],MBC (Pseudomonas aeruginosa [9]) [µM],MIC (Fulvia fulva [10]) [µM],MBC (Micrococcus flavus [14]) [µM],MBC (Bacillus cereus [16]) [µM],MIC (Staphylococcus aureus [17]) [µM],MIC (Escherichia coli [18]) [µM],MIC (Salmonella typhimurium [20]) [µM],MBC (Escherichia coli [23]) [µM],MBC (Staphylococcus aureus [24]) [µM],MIC (Listeria monocytogenes [26]) [µM],MIC (Pseudomonas aeruginosa [27]) [µM],MIC (Bacillus cereus [31]) [µM],also measured
COc1ccc(/C=C2\S/C(=N\c3nc(C45CC6CC(CC(C6)C4)C5)cs3)NC2=O)cc1,23.1,46.2,23.1,23.1,17.3,46.2,23.1,69.3,23.1,5.8,46.2,23.1,23.1,11.6,11.6,23.1,46.2,23.1,11.6,23.1,MIC (Talaromyces funiculosus [11]): 11.6 µM; MIC (Trichoderma viride [12]): 11.6 µM; MIC (Aspergillus niger [13]): 17.3 µM; MFC (Trichoderma viride [15]): 23.1 µM; MIC (Aspergillus fumigatus [19]): 17.3 µM; MFC (Fulvia fulva [21]): 23.1 µM; MFC (Aspergillus versicolor [22]): 23.1 µM; MFC (Aspergillus niger [25]): 23.1 µM; MFC (Talaromyces funiculosus [28]): 23.1 µM; MIC (Penicillium ochrochloron [29]): 11.6 µM; MFC (Penicillium ochrochloron [30]): 23.1 µM; MIC (Aspergillus versicolor [32]): 17.3 µM
COc1cc(/C=C2\S/C(=N\c3nc(C45CC6CC(CC(C6)C4)C5)cs3)NC2=O)cc(OC)c1O,20.9,41.8,10.5,15.7,10.5,41.8,20.9,62.7,41.8,5.2,20.9,20.9,10.5,20.9,10.5,41.8,15.7,20.9,15.7,20.9,MIC (Talaromyces funiculosus [11]): 10.5 µM; MIC (Trichoderma viride [12]): 10.5 µM; MIC (Aspergillus niger [13]): 10.5 µM; MFC (Trichoderma viride [15]): 20.9 µM; MIC (Aspergillus fumigatus [19]): 15.7 µM; MFC (Fulvia fulva [21]): 20.9 µM; MFC (Aspergillus versicolor [22]): 20.9 µM; MFC (Aspergillus niger [25]): 20.9 µM; MFC (Talaromyces funiculosus [28]): 20.9 µM; MIC (Penicillium ochrochloron [29]): 5.2 µM; MFC (Penicillium ochrochloron [30]): 10.5 µM; MIC (Aspergillus versicolor [32]): 15.7 µM
CC1(C)S[C@@H]2[C@H](NC(=O)[C@H](N)c3ccccc3)C(=O)N2[C@H]1C(=O)O [AMPICILLIN],–,372,248,492,–,744,–,492,1240,–,372,372,248,372,248,492,372,372,744,248,–
